An excerpt weighted towards active compounds, which were near 2.6% of everything screened.
SENP6 block = inhibitors of human SENP6 protease | Recombinant SENP6 catalytic domain, aminoluciferin luminescence | AID 2599 | inhibition, % at 10 µM | Q9GZR1 | actives 1.8% (n = 330,000);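 active = inhibition above about 50% at the single tested dose, limit read from the data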;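 also: plate controls were DMSO wells with enzyme for no effect and DMSO wells lacking enzyme for full effect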
SENP1 FRET inh = SENP1 (human) catalytic domain inhibition. Q9P0U3. recombinant SENP1 catalytic domain, CyPet-SUMO1-YPet FRET cleavage. inhibition, % at 10 µM. actives 0.21% (n = 360,000);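 active = inhibition at least 30% at 10 µM, raw YFP signal under a set limit, fluorescence ratio 0.5 to 1.5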;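 also: 0% = enzyme with DMSO and 100% = no enzyme wells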
Target sequence (Q9P0U3 419-644 limits assumed): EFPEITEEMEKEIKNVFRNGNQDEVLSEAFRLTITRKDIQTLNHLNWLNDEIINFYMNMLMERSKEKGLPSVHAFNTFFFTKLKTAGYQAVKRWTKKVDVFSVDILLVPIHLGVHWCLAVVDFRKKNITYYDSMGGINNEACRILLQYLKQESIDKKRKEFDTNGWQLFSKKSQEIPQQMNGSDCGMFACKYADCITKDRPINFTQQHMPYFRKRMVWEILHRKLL
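Assay system: hSENP1 catalytic domain, recombinant. Amount: SENP1 enzyme, 20 pM final. Schedule: 50 min reaction, RT, dark. Technique: FRET, CFP and YFP emission. Control set: no-enzyme wells low, DMSO-plus-enzyme wells high control.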
SENP8 block-1 = blocks the human protease SENP8; Q96LD8; inhibition, % at 10 µM; actives 1.2% (n = 330,000); purified SENP8, Z-RLRGG-aminoluciferin cleavage, luminescence; in the data active = inhibition above about 50%
Target sequence (Q96LD8 whole entry, looked up): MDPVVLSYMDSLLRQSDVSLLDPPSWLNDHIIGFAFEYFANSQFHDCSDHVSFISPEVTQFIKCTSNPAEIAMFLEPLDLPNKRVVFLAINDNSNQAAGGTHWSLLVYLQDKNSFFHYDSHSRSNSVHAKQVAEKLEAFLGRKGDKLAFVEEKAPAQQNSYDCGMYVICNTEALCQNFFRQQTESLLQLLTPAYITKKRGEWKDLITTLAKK
SENP7 block = blocks the human protease SENP7. Q9BQF6. recombinant SENP7, Z-RLRGG-aminoluciferin luminescence, 40 min. inhibition, % at 5 µM. actives 1.5% (n = 330,000);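 active = inhibition above about 50% at the single test dose, limit read from the data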;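 also: plate controls were DMSO with enzyme for no effect and no enzyme buffer wells for full effect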
SENP8 block-2 = blocks human SENP8 cleavage of Nedd8 substrate; Q96LD8; recombinant SENP8, Nedd8 substrate fluorescence; inhibition, % at 20 µM; actives 0.64% (n = 360,000); AID 602440; in the data active = inhibition mostly above about 40%, no sharp cut-off; inactive = mostly below about 27%
Platelet DG rel = modulates dense granule release in human platelets; human platelet-rich plasma, SFLLRN dense granule ATP release, luminescence; inhibition, %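 (compounds screened at 7.5 µM in platelet-rich plasma)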; actives 0.22% (n = 300,000); AID 1663;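 active = mean replicate score, as percent of positive control, at or above 50; inconclusive = mean below 50 but at least one replicate at or above 50; inactive = mean and every replicate below 50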
SENP8 confirm = human SENP8 inhibition, confirmed | AID 488912 | Recombinant SENP8, Z-RLRGG-aminoluciferin luminescence, 60 min | inhibition, % at 12.5 µM | shares compounds with SENP7 block | actives 40% (n = 6,200);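 active = mean inhibition across replicates above about 50%, limit read from the data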
SENP6 conf = human SENP6 inhibition, confirmed; shares compounds with SENP7 block; recombinant SENP6, Z-RLRGG-aminoluciferin luminescence; inhibition, % at 12.5 µM; actives 58% (n = 6,200); AID 488915
SENP7 conf = confirmation of human SENP7 protease inhibitors; shares compounds with SENP7 block; recombinant SENP7, Z-RLRGG-aminoluciferin luminescence, 40 min; inhibition, % at 12.5 µM; actives 69% (n = 6,200); AID 488917
Casp3 SENP sel = inhibits human caspase-3 in SENP selectivity test; inhibition, % at 12.5 µM; shares compounds with SENP7 block; purified caspase-3, Z-DEVD-aminoluciferin luminescence, 60 min; actives 60% (n = 6,200);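 active = mean inhibition above about 50%, limit read from the data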;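 also: plate controls were enzyme with DMSO for no effect and wells without caspase-3 for full effect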
Luc interf = counter-screen for SENP inhibitors: luminescence interference; inhibition, % at 12.5 µM; shares compounds with SENP7 block; actives 39% (n = 6,200); AID 488919; Pre-incubated SENP8/Z-RLRGG-aminoluciferin, luciferase luminescence interference;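 active = mean inhibition above about 50% when retested at one dose, limit read from the data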;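 also: plate controls were DMSO wells with completed reaction for no effect and substrate without enzyme for full effect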
An asterisk follows results filed as active; i = inactive; ? = inconclusive; / = no result given.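 The calls were made as follows, unless noted: active = mean inhibition above about 50% in the one-dose retest (limit read from the data); inactive = the rest.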

SMILES	SENP6 block	SENP1 FRET inh	SENP8 block-1	SENP7 block	SENP8 block-2	Platelet DG rel	SENP8 confirm	SENP6 conf	SENP7 conf	Casp3 SENP sel	Luc interf
CC1(C)SC(=S)N(/N=C/c2ccc(O)cc2)C1N(O)C(=O)Nc1ccc([N+](=O)[O-])cc1 (stereo unspecified)	-8.5	1.5	-10.7	-12.4	29.3	19.1	/	/	/	/	/
Cc1ccc(S(=O)(=O)Oc2ccccc2/C=N/NC(N)=S)cc1	-2.5	0.4	-3.7	70.0*	15.0	-3.4	5.7	6.4	-7.4	-2.8	-1.5
Cc1ccc(NC(=O)Nc2cccc([N+](=O)[O-])c2)cc1F	-12.5	0.6	-15.0	-3.5	3.8	-3.4	/	/	/	/	/
Cc1ccc(O)c(C2=Nc3ccccc3C2(C)C)c1	71.5*	4.1	48.6	55.9*	21.7	3.4	21.2	63.8*	88.6*	33.2	27.6
CCc1noc(C)c1C(=O)NNC(=O)c1ccccc1F	-8.0	2.4	4.8	-1.0	7.0	5.0	/	/	/	/	/
C/C(=N\NC(=O)c1ccoc1C)c1ccccc1	72.7*	2.6	51.0*	69.4*	20.3	34.3	11.2	59.5*	87.3*	84.4*	49.8
Fc1ccc(NC(=S)Nc2cccc3cnccc23)cc1	97.8*	-2.1	88.9*	76.7*	-100.0	-5.8	-0.7	17.3	2.3	-1.7	-2.8
O=C(CCOc1ccccc1)Nc1ccccc1[N+](=O)[O-]	11.5	-1.1	-2.4	3.3	15.4	2.3	/	/	/	/	/
COCCN1CC(C(=O)N2CCC(Oc3ccccc3OC)CC2)CCC1=O (stereo unspecified)	-14.1	-0.2	8.5	-2.9	10.4	-3.7	/	/	/	/	/
COc1cc(-c2nc(-c3ccc(Br)o3)no2)cc(OC)c1OC	-1.4	1.1	3.0	-9.0	6.6	29.5	/	/	/	/	/
CNC(=O)NC(=O)C(OC(=O)Cc1cccc(C(F)(F)F)c1)c1ccccc1 (stereo unspecified)	-2.8	5.1	-1.9	4.6	-0.8	5.2	/	/	/	/	/
O=C(/C=C/Nc1ccccc1C(=O)O)c1cccs1	91.6*	-31.8	82.4*	21.4	-50.7	4.4	4.2	95.5*	101.7*	97.6*	93.1*
Cc1cccc2[nH]c(-c3ccc(NC(=O)c4ccco4)cc3)nc12	91.1*	0.5	77.3*	89.6*	-212.7	9.0	-21.7	79.5*	95.7*	75.3*	77.7*
COc1cc(/C=C2\SC(=S)N(NC(=O)c3ccc(O)c(OC)c3)C2=O)ccc1O	-17.1	18.4	4.5	3.7	36.3	0.7	/	/	/	/	/
C[C@H](NC(=O)c1cc2cc(Cl)ccc2n1C)C(=O)N1CCC[C@H]1C(=O)O	-16.2	-0.8	-11.5	10.2	12.6	4.6	/	/	/	/	/
COc1ccccc1C(=O)O/N=C(\N)c1ccccn1	52.5*	4.4	37.9	8.7	15.1	2.7	41.2	29.6	57.9*	74.5*	54.4*
Cc1csc(NC(=O)c2cc3ccccc3o2)n1	84.7*	-19.3	78.8*	89.7*	-64.5	/	85.7*	82.2*	97.1*	90.3*	86.3*
Cc1ccccc1Cn1nnc(-c2cccc(C(=O)O)c2)n1	70.8*	1.6	31.2	33.1	6.5	14.3	63.7*	60.9*	86.2*	52.2*	72.0*
Cc1c(NC(=O)c2ccc(NC(=O)C3CC3)cc2)cccc1C(=O)O	53.4*	0.9	27.0	56.8*	8.2	1.1	47.9	43.5	76.9*	14.6	34.8
COc1ccc(-c2nsc3c(N4CCCCC4)ncnc23)cc1	66.6*	2.6	91.9*	95.1*	-257.0	17.7	0.4	5.2	-0.5	1.9	15.9
Cc1cccc(/C(N)=N/OC(=O)c2cccc3ccccc23)c1	86.7*	1.7	76.5*	86.9*	-132.1	2.8	86.3*	84.6*	96.1*	72.3*	82.2*
